According to ChEMBL document CHEMBL1126317, “2-(aminoalkyl)-5-nitropyrazolo[3,4,5-kl]acridines, a new class of anticancer agents” (1992):
Each block holds one compound with its values, some of them ahead of it. Activity calls are given as the source filed them. The calls are words filed in the database; no cut-off is given here.

Tests used:
L1210 [1] = experiment: In vitro antitumor activity against L1210 leukemia cell line.; assay type: functional; details: Mus musculus, read-out: ID50 (the source's name)
Mus musculus [2] = experiment: In vivo antitumor activity of the compound(ip, 25 mg/kg for 5 days) against CD2F1 mice implanted intraperitoneally with P388 leukemia cells.; assay type: functional; details: route intraperitoneal
Mus musculus [3] = experiment: In vivo antitumor activity of the compound(ip, 50 mg/kg for 5 days) against CD2F1 mice implanted intraperitoneally with P388 leukemia cells; Day 30 survivors=1/6; assay type: functional; details: route intraperitoneal
[4] = Ratio of the ID50's showing antitumor activity against HCT-8 and L1210 leukemia cell lines.; assay type: functional
Summary of the method: (§1)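 Ratio taken as ID50 in HCT-8 cells divided by ID50 in L1210 cells, both ID50s expressed as molar concentrations.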

Mus musculus [5] = experiment: In vivo antitumor activity of the compound(ip, 50 mg/kg for 5 days) against CD2F1 mice implanted intraperitoneally with P388 leukemia cells.; assay type: functional; details: route intraperitoneal
HCT-8 [6] = experiment: In vitro antitumor activity against HCT-8 colon cancer cell line.; assay type: functional; details: Homo sapiens, read-out: ID50 (the source's name)
Mus musculus [7] = experiment: In vivo antitumor activity of the compound(ip, 100 mg/kg for 5 days) against CD2F1 mice implanted intraperitoneally with P388 leukemia cells.; assay type: functional; details: route intraperitoneal
Mus musculus [8] = experiment: In vivo antitumor activity of the compound(ip, 25 mg/kg for 5 days) against CD2F1 mice implanted intraperitoneally with P388 leukemia cells.; details: route intraperitoneal
Mus musculus [9] = experiment: In vivo antitumor activity of the compound(ip, 25 mg/kg for 5 days) against CD2F1 mice implanted intraperitoneally with P388 leukemia cells; Day 30 survivors=1/6; details: route intraperitoneal
Mus musculus [10] = experiment: In vivo antitumor activity of the compound(ip, 3.12 mg/kg for 5 days) against CD2F1 mice implanted intraperitoneally with P388 leukemia cells.; assay type: functional; details: route intraperitoneal
Mus musculus [11] = experiment: In vivo antitumor activity of the compound(ip, 12.5 mg/kg for 5 days) against CD2F1 mice implanted intraperitoneally with P388 leukemia cells; Day 30 survivors=1/6; assay type: functional; details: route intraperitoneal
Mus musculus [12] = experiment: In vivo antitumor activity of the compound(ip, 25 mg/kg for 5 days) against CD2F1 mice implanted intraperitoneally with P388 leukemia cells; Day 30 survivors=2/6; assay type: functional; details: route intraperitoneal
Mus musculus [13] = experiment: In vivo antitumor activity of the compound(ip, 3.12 mg/kg for 5 days) against CD2F1 mice implanted intraperitoneally with P388 leukemia cells; Day 30 survivors=2/6; assay type: functional; details: route intraperitoneal
Mus musculus [14] = experiment: In vivo antitumor activity of the compound(ip, 12.5 mg/kg for 5 days) against CD2F1 mice implanted intraperitoneally with P388 leukemia cells.; assay type: functional; details: route intraperitoneal
[15] = Ratio of the ID50's showing antitumor activity against HCT-8 and L1210 leukemia cell lines; assay type: functional; summary of the method: as §1
L1210 [16] = experiment: In vitro antitumor activity against L1210 leukemia cell line; IA= Inactive; assay type: functional, cell-based; details: Mus musculus
HCT-8 [17] = experiment: In vitro antitumor activity against HCT-8 human colon line; IA= Inactive; assay type: functional, cell-based
Mus musculus [18] = experiment: In vivo antitumor activity of the compound(ip, 6.25 mg/kg for 5 days) against CD2F1 mice implanted intraperitoneally with P388 leukemia cells.; assay type: functional; details: route intraperitoneal
Mus musculus [19] = experiment: In vivo antitumor activity of the compound(ip, 6.25 mg/kg for 5 days) against CD2F1 mice implanted intraperitoneally with P388 leukemia cells; Day 30 survivors=1/6; assay type: functional; details: route intraperitoneal
Mus musculus [20] = experiment: In vivo antitumor activity of the compound(ip, 3.12 mg/kg for 5 days) against CD2F1 mice implanted intraperitoneally with P388 leukemia cells; Day 30 survivors=3/6; assay type: functional; details: route intraperitoneal

Compound: CCN(CC)CCN1Nc2c3cc(OC)c(Cl)cc3nc3c([N+](=O)[O-])ccc1c23.CS(=O)(=O)O
IC50 (L1210 [1]): 270 nM
T/C (Mus musculus [2]): 112%

Compound: CCNCCN1Nc2c3cc(OC)ccc3nc3c([N+](=O)[O-])ccc1c23.CS(=O)(=O)O
IC50 (L1210 [1]): 210 nM
Activity (Mus musculus [3]): 1
Ratio [4]: 0.57
T/C (Mus musculus [5]): 240%
IC50 (HCT-8 [6]): 120 nM

Compound: CCN(CC)CCN1Nc2c3cc(OC)c(OC)cc3nc3c([N+](=O)[O-])ccc1c23.CS(=O)(=O)O
IC50 (L1210 [1]): 1100 nM
T/C (Mus musculus [7]): 126%

Compound: C=CCOc1ccc2nc3c([N+](=O)[O-])ccc4c3c(c2c1)NN4CCN(CC)CC.CS(=O)(=O)O
IC50 (L1210 [1]): 580 nM
T/C (Mus musculus [8]): 258%
Activity (Mus musculus [9]): 1

IC50 (L1210 [1]): 450 nM
Compound: COc1ccc2c(c1)-c1nn(CCNCCO)c3ccc([N+](=O)[O-])c(c13)N2

Compound: CS(=O)(=O)O.O=[N+]([O-])c1ccc2c3c(nn2CCN2CCCC2)-c2cc(O)ccc2Nc13
T/C (Mus musculus [10]): 250%
IC50 (L1210 [1]): 3 nM

Compound: CCOc1ccc2c(c1)-c1nn(CCN(C)C)c3ccc([N+](=O)[O-])c(c13)N2.CS(=O)(=O)O
Activity (Mus musculus [11]): 1

Compound: CCCOc1ccc2c(c1)-c1nn(CCN(CC)CC)c3ccc([N+](=O)[O-])c(c13)N2.CS(=O)(=O)O
Activity (Mus musculus [12]): 2
IC50 (L1210 [1]): 460 nM
T/C (Mus musculus [2]): 273%

Compound: CCN(CC)CCN1Nc2c3cc(OCc4ccccc4)ccc3nc3c([N+](=O)[O-])ccc1c23.CS(=O)(=O)O
IC50 (L1210 [1]): 27 nM
T/C (Mus musculus [5]): 200%

Compound: CN(C)CCN1Nc2c3cc(N(C)C)ccc3nc3c([N+](=O)[O-])ccc1c23.CS(=O)(=O)O
IC50 (L1210 [1]): 600 nM
T/C (Mus musculus [2]): 189%

IC50 (L1210 [1]): 6700 nM
Compound: CN(C)CCCN1Nc2c3ccc(O)cc3nc3c([N+](=O)[O-])ccc1c23.Cl
T/C (Mus musculus [5]): 140%

Compound: CN(C)CCN1Nc2c3cc(O)ccc3nc3c([N+](=O)[O-])ccc1c23.CS(=O)(=O)O
T/C (Mus musculus [10]): 228%
IC50 (L1210 [1]): 2.7 nM
Activity (Mus musculus [13]): 2

Compound: CN(C)CCN1Nc2c3cc(OC(=O)C(C)(C)C)ccc3nc3c([N+](=O)[O-])ccc1c23.CS(=O)(=O)O
T/C (Mus musculus [10]): 236%
IC50 (L1210 [1]): 2.9 nM
Activity (Mus musculus [13]): 2

Compound: CCOc1ccc2c(c1)-c1nn(CCCN(C)C)c3ccc([N+](=O)[O-])c(c13)N2.CS(=O)(=O)O
IC50 (L1210 [1]): 220 nM
T/C (Mus musculus [14]): 236%

Compound: CCN(CC)CCN1Nc2c3cc(OC)ccc3nc3c([N+](=O)[O-])ccc1c23.CS(=O)(=O)O
IC50 (L1210 [1]): 470 nM
T/C (Mus musculus [2]): 242%
IC50 (HCT-8 [6]): 120 nM
Ratio [15]: 0.26

Compound: CCN(CC)CCCN1Nc2c3cc(OC)ccc3nc3c([N+](=O)[O-])ccc1c23.CS(=O)(=O)O
IC50 (L1210 [1]): 1300 nM
T/C (Mus musculus [2]): 210%

Compound: Cc1ccc2c(c1)-c1nn(CCNCCO)c3ccc([N+](=O)[O-])c(c13)N2.Cl
T/C (Mus musculus [5]): 115%

Compound: CCN(CC)CCN1Nc2c3ccc(O)cc3nc3c([N+](=O)[O-])ccc1c23.CS(=O)(=O)O
IC50 (L1210 [1]): 83 nM
T/C (Mus musculus [2]): 130%

Compound: COc1ccc2c(c1)-c1nn(CCCl)c3ccc([N+](=O)[O-])c(c13)N2
ID50 (L1210 [16]): inactive
ID50 (HCT-8 [17]): inactive

Compound: COc1ccc2c(c1Cl)-c1nn(CCCN(C)C)c3ccc([N+](=O)[O-])c(c13)N2.CS(=O)(=O)O
IC50 (L1210 [1]): 100 nM
T/C (Mus musculus [18]): 221%
Activity (Mus musculus [19]): 1

Compound: CN(C)CCCN1Nc2c3cc(O)ccc3nc3c([N+](=O)[O-])ccc1c23.CS(=O)(=O)O
T/C (Mus musculus [10]): 270%
IC50 (L1210 [1]): 1.8 nM
Ratio [4]: 6.7
IC50 (HCT-8 [6]): 12 nM
Activity (Mus musculus [20]): 3

Compound: CCCCOc1ccc2c(c1)-c1nn(CCNCCO)c3ccc([N+](=O)[O-])c(c13)N2.CS(=O)(=O)O
IC50 (L1210 [1]): 650 nM
T/C (Mus musculus [14]): 175%

Compound: CCN(CC)CCOc1ccc2c(c1)-c1nn(CCN(CC)CC)c3ccc([N+](=O)[O-])c(c13)N2.CS(=O)(=O)O
IC50 (L1210 [1]): 500 nM
T/C (Mus musculus [5]): 118%

Compound: CCOc1ccc2c(c1)-c1nn(CCN(CC)CC)c3ccc([N+](=O)[O-])c(c13)N2.CS(=O)(=O)O
IC50 (L1210 [1]): 790 nM
T/C (Mus musculus [14]): 220%

Compound: CCN(CC)CCN1Nc2c3cc(O)c(Cl)cc3nc3c([N+](=O)[O-])ccc1c23.CS(=O)(=O)O
IC50 (L1210 [1]): 150 nM
T/C (Mus musculus [5]): 125%
